Measurements pooled from the literature.
Each line is one published result; the experiments were not run side by side.
Organism: Staphylococcus aureus
Observed: microbial growth

| Structure (SMILES) | method | strain | notes | MIC |
| --- | --- | --- | --- | --- |
| CC1(C)S[C@@H]2[C@H](NC(=O)[C@H](N)c3ccccc3)C(=O)N2[C@H]1C(=O)O | broth dilution | MRSA |  | 345 µM |
| Cc1ccc2[nH]nc(-c3nnc(Nc4ccc(O)cc4)s3)c2c1 |  | ATCC29213 |  | 18.3 µg/mL |
| CCCCCCC#Cc1cncc(-c2nnc(SCc3cc([N+](=O)[O-])cc([N+](=O)[O-])c3)n2CCOC2OC(CN)C(O)C2O)c1 (stereo not drawn) | broth dilution | ATCC29213 |  | > 64 µg/mL |
| CCN1CCC(CCNCc2cc3cc(OC)c(OC)c(OC)c3nc2SCc2ccccc2)CC1 | broth dilution |  |  | 128 µg/mL |
| N=c1sc(C(=O)c2ccc(Nc3cnccn3)cc2)nn1-c1ccccc1 | broth dilution | ATCC25923 |  | 50 µg/mL |
| CCCCCCCCN=c1ccn(CCCCCCCCCCn2ccc(=NCCCCCCCC)cc2)cc1 |  | MSSA |  | 0.5 µM |
| CN[C@H](CC(C)C)C(=O)N[C@H]1C(=O)N[C@@H](CC(N)=O)C(=O)N[C@H]2C(=O)N[C@H]3C(=O)N[C@H](C(=O)N[C@H](C(=O)O)c4cc(O)cc(O)c4-c4cc3ccc4O)[C@H](O)c3ccc(c(Cl)c3)Oc3cc2cc(c3O[C@@H]2O[C@H](CO)[C@@H](O)[C@H](O)[C@H]2O[C@H]2C[C@](C)(N)[C@H](O)[C@H](C)O2)Oc2ccc(cc2Cl)[C@H]1O | agar dilution | ATCC29213 |  | 1 µg/mL |
| COc1ccc(-n2nc(C(=O)c3ccc(Nc4cnccn4)cc3)sc2=N)cc1 | broth dilution | ATCC25923 |  | 6.25 µg/mL |
| CN[C@H](CC(C)C)C(=O)N[C@H]1C(=O)N[C@@H](CC(N)=O)C(=O)N[C@H]2C(=O)N[C@H]3C(=O)N[C@H](C(=O)N[C@H](C(=O)O)c4cc(O)cc(O)c4-c4cc3ccc4O)[C@H](O)c3ccc(c(Cl)c3)Oc3cc2cc(c3O[C@@H]2O[C@H](CO)[C@@H](O)[C@H](O)[C@H]2O[C@H]2C[C@](C)(N)[C@H](O)[C@H](C)O2)Oc2ccc(cc2Cl)[C@H]1O | broth dilution | ATCC29213 |  | 1 µg/mL |
| CCCCCCC#Cc1cncc(-c2nnc(SCc3cc(C(F)(F)F)cc(C(F)(F)F)c3)n2CCCN)c1 | broth dilution | MRSA |  | 4 µg/mL |
| CC1(C)S[C@@H]2[C@H](NC(=O)[C@H](N)c3ccccc3)C(=O)N2[C@H]1C(=O)O | agar dilution | ATCC43300 |  | > 128 µg/mL |
| CC[C@H]1OC(=O)[C@H](C)[C@@H](O[C@H]2C[C@@](C)(OC)[C@@H](O)[C@H](C)O2)[C@H](C)[C@@H](O[C@@H]2O[C@H](C)C[C@H](N(C)C)[C@H]2O)[C@](C)(O)C[C@@H](C)C(=O)[C@H](C)[C@@H](O)[C@]1(C)O | broth dilution | USA300 |  | > 64 µg/mL |
| CCCCCCC#Cc1cncc(-c2nnc(SCc3cc([N+](=O)[O-])cc([N+](=O)[O-])c3)n2CCCN)c1 | broth dilution | ATCC29213 |  | 8 µg/mL |
| CC[C@H]1OC(=O)[C@H](C)[C@@H](O[C@H]2C[C@@](C)(OC)[C@@H](O)[C@H](C)O2)[C@H](C)[C@@H](O[C@@H]2O[C@H](C)C[C@H](N(C)C)[C@H]2O)[C@](C)(O)C[C@@H](C)/C(=N\OCOCCOC)[C@H](C)[C@@H](O)[C@]1(C)O | agar dilution | ATCC43300 |  | 16 µg/mL |
| COc1ccc(N2N=C(C(C)=O)SC2=C(C#N)C(=O)c2ccc(Nc3cnccn3)cc2)cc1 | broth dilution | ATCC25923 |  | 6.25 µg/mL |
| CCC[C@@H]1C[C@@H](C(=O)N[C@@H]([C@H]2O[C@H](SC)[C@H](O)[C@@H](O)[C@H]2O)[C@@H](C)O)N(C)C1 | broth dilution | ATCCBAA44 BAA44 |  | > 64 µg/mL |
| COc1c(N2C[C@@H]3CCCN[C@@H]3C2)c(F)cc2c(=O)c(C(=O)O)cn(C3CC3)c12 | agar dilution | ATCC43300 |  | 0.5 µg/mL |
| CC[C@H]1OC(=O)[C@H](C)[C@@H](O[C@H]2C[C@@](C)(OC)[C@@H](O)[C@H](C)O2)[C@H](C)[C@@H](O[C@@H]2O[C@H](C)C[C@H](N(C)C)[C@H]2O)[C@](C)(O)C[C@@H](C)CN(C)[C@H](C)[C@@H](O)[C@]1(C)O |  | ATCC29213 |  | < 98 µg/mL |
| COc1cccc(OC)c1C(=O)N[C@@H]1C(=O)N2[C@@H]1SC(C)(C)[C@@H]2C(=O)O | broth dilution | ATCCBAA44 BAA44 |  | > 64 µg/mL |
| Cc1ccc2[nH]nc(-c3nnc(Nc4ccc(Cl)cc4)s3)c2c1 |  | ATCC29213 |  | 44.5 µg/mL |
| Brc1ccc2nc(SCc3ccccc3)c(CNCCC3CCN(C4CCCC4)CC3)cc2c1 | broth dilution |  |  | 32 µg/mL |
| CC(=O)NC[C@H]1CN(c2ccc(N3CCOCC3)c(F)c2)C(=O)O1 | broth dilution | ATCCBAA44 BAA44 |  | 0.5 µg/mL |
| c1ccc(CSc2nc3ccc(-c4ccccc4)cc3cc2CNCc2ccc(CN3CCCC3)cc2)cc1 | broth dilution |  |  | > 128 µg/mL |
| [H]/N=C(\N/C(=N/[H])NCCCCCCNC(=N)NC(=N)Nc1ccc(Cl)cc1)Nc1ccc(Cl)cc1 |  | MSSA |  | 0.5 µM |
| CCN1CCC(CCNCc2cc3cc(Br)ccc3nc2SCc2ccccc2)CC1 | broth dilution |  |  | 32 µg/mL |
| O=C(O)c1cn(C2CC2)c2cc(N3CCNCC3)c(F)cc2c1=O | broth dilution | ATCC33591 MRSA |  | 0.5 µg/mL |
| CC(=O)NC[C@H]1CN(c2ccc(N3CCOCC3)c(F)c2)C(=O)O1 | agar dilution | ATCC25923 |  | 1 µg/mL |
| Cc1onc(-c2ccccc2)c1C(=O)N[C@@H]1C(=O)N2[C@@H]1SC(C)(C)[C@@H]2C(=O)O |  | ATCC29213 MSSA | drug-resistant strain | 0.25 µg/mL |
| Cc1ccc2[nH]nc(-c3nnc(Nc4ccc([N+](=O)[O-])cc4)s3)c2c1 |  | ATCC29213 |  | 37.4 µg/mL |
| CCCCCCC#Cc1cncc(-c2nnc(SCc3cc([N+](=O)[O-])cc([N+](=O)[O-])c3)n2C2CCNCC2)c1 | broth dilution | ATCC29213 |  | 8 µg/mL |
